Assay results: ChEMBL document CHEMBL1143856, “Iromycins from Streptomyces sp. and from synthesis: new inhibitors of the mitochondrial electron transport chain” (Bioorg Med Chem, 2008)

How the values were obtained:
[1] = biological target: Mitochondrial complex I; NADH oxidoreductase (Bos taurus, UniProt P25708+P52505); test: Inhibition of NADH-ubiquinone oxidoreductase assessed as NADH oxidase activity in bovine heart submitochondrial particles; type: protein-complex assay
How it was run: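 Bovine heart mitochondria isolated by differential centrifugation and sonicated to submitochondrial particles. Assay buffer was 75 mM air-saturated Na/K phosphate, pH 7.4, with 1 mM EDTA and 1 mM MgCl2, and 42–219 µg/mL protein, at 30 °C. Inhibitors were added in methanol (≤2% v/v) with 4 min preincubation. Reaction started with 0.16 mM NADH; A340 decrease followed over 4 min. Means of 2–4 independent experiments.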

L929 = test: Cytotoxicity against mouse L929 fibroblasts; type: cell-based
Mus musculus = test: Toxicity in mouse at 100 mg/kg, ip; type: organism-based; set-up: dose 100 mg/kg, route intraperitoneal; conditions: in vivo
[2] = Cytotoxicity against human HM02 cells; type: functional, cell-based
How it was run: (§1)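 Human gastric adenocarcinoma HM02, hepatocellular carcinoma HepG2 and breast adenocarcinoma MCF7 lines tested following NCI directives. Cytotoxicity expressed as IC50.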

MCF7 = test: Cytotoxicity against human MCF7 cells; type: functional, cell-based; how it was run: as §1
HepG2 = test: Cytotoxicity against human HepG2 cells; type: functional, cell-based; how it was run: as §1

Mitochondrial complex I; NADH oxidoreductase, sequence (P25708 21-464 limits assumed, other chains not shown): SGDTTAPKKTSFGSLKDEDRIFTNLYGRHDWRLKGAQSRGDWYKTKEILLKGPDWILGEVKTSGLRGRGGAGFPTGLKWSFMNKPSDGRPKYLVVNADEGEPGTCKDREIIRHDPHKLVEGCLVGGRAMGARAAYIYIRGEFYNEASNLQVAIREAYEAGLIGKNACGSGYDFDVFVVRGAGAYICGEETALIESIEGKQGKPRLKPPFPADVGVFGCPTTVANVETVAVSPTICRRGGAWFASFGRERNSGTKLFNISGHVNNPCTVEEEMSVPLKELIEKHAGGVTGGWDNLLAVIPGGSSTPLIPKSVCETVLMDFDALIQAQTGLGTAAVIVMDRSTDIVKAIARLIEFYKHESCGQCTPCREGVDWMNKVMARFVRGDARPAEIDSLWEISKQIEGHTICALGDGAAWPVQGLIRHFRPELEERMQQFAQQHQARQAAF

Row | Structure (SMILES) | IC50 [1] [µM] | other results
1 | CCCc1c(C/C=C(\C)C/C=C/C(C)O)[nH]c(=O)c(C)c1O (centres undefined) [IROMYCIN D] | > 26.5 | –
2 | CCCC1=C(C/C=C(\C)C/C=C/C(C)C)N=C(O)C(C)(O)C1=O (centres undefined) [IROMYCIN F] | > 25.3 | –
3 | CCCc1c(C/C=C(\C)C/C=C/C(C)(C)O)[nH]c(=O)c(C)c1OC(C)=O [IROMYCIN BA] | > 22.4 | –
4 | CCCc1c(CCC(C)CCCC(C)C)[nH]c(=O)c(C)c1O (centres undefined) [IROMYCIN AH] | 2.21 | –
5 | CCCc1c(C/C=C(\C)C/C=C/C(C)C)[nH]c(=O)c(C)c1O [IROMYCIN A] | 0.461 | IC50 (L929): 66 µM; Activity (Mus musculus): Non-toxic; IC50 [2]: > 30 µM; IC50 (MCF7): > 30 µM; IC50 (HepG2): > 30 µM
6 | CCCc1c(C/C=C(\C)C/C=C/C(C)C)oc(=O)c(C)c1O [IROMYCIN AO] | > 26.6 | –
7 | C/C=C(\C)[C@H](O)[C@H](C)/C=C(C)/C=C/C/C(C)=C/Cc1nc(OC)c(OC)c(O)c1C [PIERICIDIN A] | 0.005 | IC50 (L929): 0.00043 µM
8 | CCCc1c(C/C=C(\C)C/C=C/C(C)C)[nH]c(=O)c(C)c1OC(C)=O [IROMYCIN AA] | > 23.4 | –
9 | CCCc1c(C/C=C(\C)C/C=C/C(C)(C)C)oc(=O)c(C)c1O [IROMYCIN SO] | 15.1 | –
10 | CCCC1(O)C(C/C=C(\C)C/C=C/C(C)C)=NC(=O)C(C)=C1O (centres undefined) [IROMYCIN E] | > 25.3 | –
11 | CCCc1c(C/C=C(\C)C/C=C/C(C)(C)O)[nH]c(=O)c(C)c1O [IROMYCIN B] | 17.8 | IC50 (L929): 66 µM; IC50 [2]: > 30 µM; IC50 (MCF7): > 30 µM; IC50 (HepG2): > 30 µM
12 | CCCCC/C(C)=C/Cc1oc(=O)c(C)c(O)c1CCC [IROMYCIN MO] | 8.55 | –
13 | CCCc1c(C/C=C(\C)C/C=C/C(C)(C)C)[nH]c(=O)c(C)c1O [IROMYCIN S] | 0.183 | IC50 (L929): 10 µM
14 | CCCc1c(C/C=C(\C)C/C=C/C(C)C)[nH]c(=O)c(C)c1OC [IROMYCIN AM] | 2.8 | –
15 | CCCCC/C(C)=C/Cc1[nH]c(=O)c(C)c(O)c1CCC [IROMYCIN M] | 1.01 | IC50 (L929): 66 µM
16 | CCCc1c(C/C=C(\C)C/C=C/C(C)(C)O)[nH]c(=O)c(C)c1OC [IROMYCIN BM] | > 24.3 | –
17 | CC/C=C/C/C(C)=C/Cc1[nH]c(=O)c(C)c(O)c1CCC [IROMYCIN C] | 3.52 | –
